The text below walks through data of ChEMBL document CHEMBL1129731, “The chemistry of pseudomonic acid. 17. Dual-action C-1 oxazole derivatives of pseudomonic acid having an extended spectrum of antibacterial activity” (J Med Chem, 1996).

In data set [1] the test system is Staphylococcus aureus. Nature of the data set: Minimal inhibitory concentration against Staphylococcus aureus Smith. It is filed as functional. The gist of the method: (§1)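 Broth microdilution in Mueller–Hinton broth; overnight broth cultures added to final 5 × 10^5 cfu/mL; incubated 37 °C, 18 h. MIC (µg/mL) taken as lowest concentration inhibiting growth.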
The subject of data set [2] is Mus musculus. Nature of the data set: Total […] dose against Staphylococcus aureus after sc administration (1+5 hr post infection) to mouse. The conditions noted are these: in vivo. The format is organism-based. The gist of the method: (§2)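 CD1 male mice, groups of five, infected ip with S. aureus Smith, 1.3 × 10^10 cfu (po groups) or 5 × 10^9 cfu (sc groups); dosed po or sc at 1 + 5 h postinfection, 0.2 mL/mouse. CD50 = total dose protecting 50% of mice from death, scored day 2 postinfection.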

Data set [3] concerns Mus musculus. Nature of the data set: Total […] dose against Staphylococcus aureus after po administration (1+5 hr post infection) to mouse. It is filed as organism-based. To be noted: in vivo. The gist of the method: as §2
Data set [4] deals with T1, Isoleucine--tRNA ligase (Staphylococcus aureus, UniProt P41972).
T1 sequence (P41972 whole entry): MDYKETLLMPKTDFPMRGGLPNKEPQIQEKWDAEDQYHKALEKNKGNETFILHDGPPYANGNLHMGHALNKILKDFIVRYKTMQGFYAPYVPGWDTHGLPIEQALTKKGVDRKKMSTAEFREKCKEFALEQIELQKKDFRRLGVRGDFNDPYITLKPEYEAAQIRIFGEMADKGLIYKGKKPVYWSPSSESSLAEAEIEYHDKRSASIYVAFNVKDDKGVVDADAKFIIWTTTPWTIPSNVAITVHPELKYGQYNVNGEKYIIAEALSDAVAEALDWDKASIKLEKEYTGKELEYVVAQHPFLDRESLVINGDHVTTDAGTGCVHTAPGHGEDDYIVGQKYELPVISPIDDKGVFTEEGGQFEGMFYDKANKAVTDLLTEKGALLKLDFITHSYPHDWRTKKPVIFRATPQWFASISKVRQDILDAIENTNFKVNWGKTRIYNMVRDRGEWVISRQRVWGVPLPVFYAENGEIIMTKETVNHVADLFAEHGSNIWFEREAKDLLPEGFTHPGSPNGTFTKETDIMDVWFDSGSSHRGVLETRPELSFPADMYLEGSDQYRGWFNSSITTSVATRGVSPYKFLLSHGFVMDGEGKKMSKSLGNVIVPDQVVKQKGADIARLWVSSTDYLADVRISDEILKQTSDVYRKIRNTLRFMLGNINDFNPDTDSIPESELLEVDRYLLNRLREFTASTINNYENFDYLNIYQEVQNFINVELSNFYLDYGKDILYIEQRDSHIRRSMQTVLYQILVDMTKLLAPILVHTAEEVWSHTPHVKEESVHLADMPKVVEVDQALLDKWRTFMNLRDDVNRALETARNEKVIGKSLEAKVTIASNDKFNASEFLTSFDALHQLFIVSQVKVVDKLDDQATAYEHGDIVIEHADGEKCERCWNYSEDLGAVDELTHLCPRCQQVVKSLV
Nature of the data set: Inhibitory activity against isoleucyl-tRNA synthetase (IRS) of Staphylococcus aureus C 7.

The test system of another data set is Bacteroides fragilis. Nature of the data set: compound was tested for antibacterial activity against Bacteroides fragilis NCTC 10581. It is filed as functional.
For data set [5], the target named is T1, Isoleucine--tRNA ligase. Nature of the data set: Inhibitory activity against isoleucyl-tRNA synthetase (IRS) of Staphylococcus aureus 11481.
A further data set deals with Enterococcus faecalis. Nature of the data set: compound was tested for antibacterial activity against Ent. faecalis I. The format is functional. The gist of the method:
as §1

Another data set has as its system Pseudomonas aeruginosa. Nature of the data set: compound was tested for antibacterial activity against Pseudomonas aeruginosa K799 wt. The format is functional. The gist of the method:
as §1

For a further data set, the system named is Moraxella catarrhalis. Nature of the data set: compound was tested for antibacterial activity against Moraxella catarrhalis 1502. The format is functional. A digest of the protocol: (§3)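 Broth microdilution in Mueller–Hinton broth supplemented (final) with 5% heat-inactivated horse serum, 0.02 mg/mL hematin and 0.08 mg/mL NAD; inoculum 5 × 10^5 cfu/mL from overnight broth cultures; 37 °C for 18 h; MIC (µg/mL) read as lowest concentration inhibiting growth.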

The test system of another data set is Streptococcus pyogenes. Nature of the data set: compound was tested for antibacterial activity against Streptococcus pyogenes CN10. It is filed as functional. The gist of the method: as §3
The subject of the next data set is Proteus mirabilis. Nature of the data set: compound was tested for antibacterial activity against Pr. mirabilis C889. It is filed as functional. The gist of the method:
as §1

A further data set deals with Streptococcus pneumoniae. Nature of the data set: compound was tested for antibacterial activity against Strep. pneumoniae 1761. It is filed as functional. A digest of the protocol: as §3
Another data set has as its system Klebsiella pneumoniae. Nature of the data set: compound was tested for antibacterial activity against Klebsiella pneumoniae E70. It is filed as functional. A digest of the protocol: as §1
Data set [6] concerns Isoleucine--tRNA ligase (Staphylococcus aureus). Nature of the data set: Inhibitory activity against isoleucyl-tRNA synthetase (IRS) of Staphylococcus aureus NCTC 6571.
Data set [7] concerns Staphylococcus aureus. Nature of the data set: compound was tested for antibacterial activity against Staphylococcus aureus NCTC 6571. It is filed as functional. A digest of the protocol:
as §1

For data set [8], the system named is Staphylococcus aureus. Nature of the data set: Minimum inhibitory concentration against Staphylococcus aureus C 7. The format is functional. A digest of the protocol: as §1
The next data set deals with Haemophilus influenzae. Nature of the data set: compound was tested for antibacterial activity against Haemophilus influenzae Q1. The format is functional. A digest of the protocol: as §3
The next data set has as its system Escherichia coli. Nature of the data set: compound was tested for antibacterial activity against Escherichia coli DC2. The format is functional. The gist of the method:
as §1

Data set [9] concerns Staphylococcus epidermidis. Nature of the data set: compound was tested for antibacterial activity aagainst Staphylococcus epidermidis PHLN 20. It is filed as functional. The gist of the method: as §1
In data set [10] the test system is Staphylococcus aureus. Nature of the data set: compound was tested for antibacterial activity against Staphylococcus aureus F 89. The format is functional. The gist of the method: as §1

≈ marks a conversion by molar mass, not a printed value.

In the data set with Staphylococcus aureus [1], `CC1(C)S[C@@H]2[C@H](NC(=O)[C@H](N)c3ccc(O)cc3)C(=O)N2[C@H]1C(=O)O` [AMOXICILLIN] came in with an MIC of 0.25 µg/mL (≈ 0.684 µM). In addition, the values for the CD50 in the data set on Mus musculus [2] and in the data set with Mus musculus [3] were 0.28 mg/kg and 0.24 mg/kg, respectively.

Take `C/C(=C\C(=O)OCCCCCCCCC(=O)O)C[C@@H]1OC[C@H](C[C@@H]2O[C@H]2[C@@H](C)[C@H](C)O)[C@@H](O)[C@H]1O` [MUPIROCIN]: the values for the IC50 (against Isoleucine--tRNA ligase [4]; against Isoleucine--tRNA ligase [5]; in data set [6]) were 39.9 µM, 0.28 µM and 0.0008 µg/mL (≈ 0.0016 µM), respectively. For the same molecule, the MIC was greater than 64 µg/mL against Bacteroides fragilis; 32 µg/mL (≈ 63.9 µM) in the data set on Enterococcus faecalis; greater than 64 µg/mL in the data set on Pseudomonas aeruginosa; 0.5 µg/mL (≈ 0.999 µM) against Moraxella catarrhalis; less than 0.06 µg/mL with Streptococcus pyogenes; greater than 64 µg/mL in the data set on Proteus mirabilis. For the same molecule, the MIC in the data set with Streptococcus pneumoniae was less than 0.06 µg/mL; in the data set with Klebsiella pneumoniae it was greater than 64 µg/mL; with Staphylococcus aureus [7], less than 0.06 µg/mL; in the data set on Staphylococcus aureus [8], greater than 2050 µg/mL; against Haemophilus influenzae it was less than 0.06 µg/mL; in the data set with Escherichia coli, 0.13 µg/mL (≈ 0.26 µM). Further, the MIC in [9] is 0.125 µg/mL (≈ 0.25 µM); in the data set with Staphylococcus aureus [10], greater than 64 µg/mL.
